This is a sample that favours compounds with a hit; in the whole collection about 1.9% have one here.
LEDGF integ inh: blocks HIV-1 LEDGF/p75-dependent DNA integration; AID 743269; TR-FRET IN-LEDGF/p75 DNA integration, Eu/Cy5; inhibition, % at 3.7 µM; 370,000 compounds, 0.64% hits;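 active = inhibition above the screen-wide mean plus 3 SD, cut at about 13% in these data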;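 note: signal is the Cy5 over europium emission ratio at 671 and 618 nm; 0% = plate median of compound wells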
Tn6 DDE FP: inhibitors of Tn6 peptide binding to human fibrin DD(E); P02675; Fibrin DD(E) TRITC-Tn6 fluorescence polarization displacement; inhibition, % at 8.3 µM; 370,000 compounds, 0.21% hits; AID 720509;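 active = inhibition above a per-campaign cutoff: mean of compounds within control limits plus 3 SD, cut at about 15% in these data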;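 note: 0% = median of all compound wells on the plate and 100% = blocking peptide control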
MBD2 inh: blocks human MBD2 binding to methylated DNA. inhibition, % at 4.4 µM. TR-FRET, MBD2 binding to methylated oligonucleotide. Q9UBB5. 370,000 compounds, 0.31% hits; in the data active = inhibition above about 13%
DDE Tn7 FP inh: inhibitors of Tn7 peptide binding to human fibrin DD(E); P02675; FP displacement of FITC-Tn7 peptide from fibrin DD(E); 0% = median of compound wells per plate; inhibition, % at 8.3 µM; 370,000 compounds, 0.13% hits;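 active = inhibition above the mean of compounds falling within the control limits plus 3 SD of them, cut at about 14% in these data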;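 note: 0% = plate median of compound wells and 100% = 10 µM Aha-Tn7 peptide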
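Assay system: human fibrin DD(E) protein / Input: 2 µM fibrin DD(E) / Benchmarks: high control of 10 µM Aha-Tn7 peptide / Measured by: fluorescence polarization of the labelled Tn7 tracer / Medium: Tris buffer with calcium and detergent, pH 7.8 / Timing: 10 min compound pre-incubation, 3 h probe incubation at room temperature / Repeats: one replicate per compound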
TDP2 inh: blocks human TDP2 phosphodiesterase activity; O95551; recombinant TDP2, T5PNP hydrolysis, p-nitrophenol absorbance 415 nm; inhibition, % at 12.8 µM; 370,000 compounds, 0.34% hits; AID 720702;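 active = inhibition above the mean of all tested compounds plus 3 SD, set per campaign, cut at about 25% in these data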;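 note: 0% = DMSO with enzyme and 100% = buffer with substrate but no TDP2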
Target sequence (O95551 whole entry, looked up): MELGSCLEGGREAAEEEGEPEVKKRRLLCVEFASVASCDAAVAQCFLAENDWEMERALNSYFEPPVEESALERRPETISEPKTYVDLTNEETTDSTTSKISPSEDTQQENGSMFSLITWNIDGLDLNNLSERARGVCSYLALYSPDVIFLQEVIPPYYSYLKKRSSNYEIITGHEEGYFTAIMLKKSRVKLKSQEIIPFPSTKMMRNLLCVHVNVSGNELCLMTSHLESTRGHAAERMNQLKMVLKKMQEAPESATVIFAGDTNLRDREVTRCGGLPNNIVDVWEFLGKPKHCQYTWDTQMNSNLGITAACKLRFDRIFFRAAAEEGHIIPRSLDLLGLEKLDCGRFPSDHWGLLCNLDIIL
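Test system: human TDP2 enzyme; Input: 120 nM TDP2 per well; Buffer or medium: Mg2+-containing Tris-HCl buffer, pH 7.5; Reagent: 5 mM T5PNP; Dosing: 12.8 µM single point, 1% DMSO; Incubation: reaction 2 h, 37 °C; Detection: p-Nitrophenol epi absorbance; Read-out: % inhibition relative to enzyme-containing and enzyme-free wells; Replicates: single well per compound.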
UHRF1 MBD2 ctr: human UHRF1 methylated DNA binding inhibitors. AID 687016. Q96T88. UHRF1 binding to methylated oligo, TR-FRET. inhibition, % at 4.4 µM. 370,000 compounds, 0.75% hits;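 note: UHRF1 SRA domain binding a hemimethylated CpG hairpin DNA probe; 0% = median of test compound wells and 100% = reference inhibitor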
UHRF1 ctr MBD2: UHRF1 methyl-oligo binding inhibition as MBD2 counter-screen. shares compounds with MBD2 inh. UHRF1 binding to methylated oligonucleotide, TR-FRET. inhibition, % at 4.4 µM. 1,000 compounds, 25% hits. AID 720530;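 note: UHRF1 SRA domain binding a labeled hemimethylated CpG hairpin DNA; 0% = vehicle only and 100% = reference inhibitor with vehicle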
MBD2 DBD conf: MBD2-DBD methyl-DNA binding inhibition, TR-FRET confirmation. TR-FRET MBD2-DBD binding to methylated oligonucleotide. AID 720531. shares compounds with MBD2 inh. inhibition, % at 4.4 µM. 1,000 compounds, 26% hits; in the data active = inhibition above about 14%
Starred values were filed as active, the others as inactive; · = not tested or not shown. Cut-off read from the data, not from the text of the source, unless noted: active = inhibition above about 21%; inactive = the rest.

SMILES	LEDGF integ inh	Tn6 DDE FP	MBD2 inh	DDE Tn7 FP inh	TDP2 inh	UHRF1 MBD2 ctr	UHRF1 ctr MBD2	MBD2 DBD conf
O=C(c1ccccc1F)c1cc2c(cc1[N+](=O)[O-])OCCO2	1	1	15*	8	-10	18	7	1
COc1ccc(C=O)c(OCc2cn(CC(=O)c3ccc(O)cc3)nn2)c1	3	6	14*	0	4	23*	12	8
O=C(OCC1OC(n2ncc(=O)[nH]c2=O)C(OC(=O)c2ccccc2)C1OC(=O)c1ccccc1)c1ccccc1 (centres undefined)	-1	-17	28*	-2	-8	5	4	1
OC(Cc1cccnc1)(c1ccccc1)c1ccccc1	-1	-1	1	-1	10	1	·	·
O=C1N[C@@H](Cc2ccccc2)COC(=O)[C@@H](Cc2ccc(F)cc2)CC/C=C/C[C@H]1CC(=O)N(CCO)Cc1ccccc1	-1	-1	15*	-3	-2	0	5	6
COc1cc2c(cc1OC)CN(c1nc(CN3CCCCC3)nc3sc4c(c13)CCCC4)CC2	1	5	1	-6	-12	2	·	·
COc1cc(NC(=O)c2ccccc2)c(OC)cc1Cl	0	-1	-1	0	2	0	·	·
O=C(CCc1ccccc1)N[C@H]1[C@@H](OC(=O)c2cccnc2)CCC[C@]12C(=O)N(Cc1ccccc1)c1ccccc12	3	2	17*	1	1	18	9	8
CCOc1ccc(NC(=O)CN2CCCN(c3ccc(OC)cc3)CC2)cc1	0	8	2	-4	12	-1	·	·
CC1CN(Cc2c(O)ccc3c2oc(=O)c2ccccc23)CC(C)O1 (centres undefined)	5	4	16*	7	0	19	3	11
CN(c1cccnc1)c1ccc(NC(=O)Cc2c[nH]c3ccccc23)cc1-c1ccc(C(C)(C)C)cc1	7	-7	-1	-1	0	-2	·	·
Cc1c[n+]([O-])n(-c2ccc(C(=O)O)cc2)n1	-4	-1	15*	6	1	21	10	6
CCCCOCCCNC(=O)N[C@H](C(=O)OC)C(C)C	-3	1	5	-2	-13	-3	·	·
CCN(CC)CCCNc1nc2cc(OC)c(OC)cc2c2nc(-c3cccnc3)nn12	0	-18	69*	-10	4	68*	81*	78*
Cc1cccc(C)c1NC(=O)C1c2cccc[n+]2CC(=O)N1Cc1cccs1 (centres undefined)	-1	4	46*	4	8	-1	1	3
CCCC[C@H](C(=O)N(C)c1cccc(OC)c1)[C@@H](O)c1ccc(C(C)=O)cc1	-3	-2	-3	0	0	-1	·	·
CCC(=O)N1Cc2cc(C(=O)NCC(F)(F)F)nc(-c3cccc(-c4cncnc4)c3)c2[C@H]1CCO	8	-2	14*	3	-2	26*	2	3
O=C(CSc1nc2ccccc2n1Cc1ccccc1)NN=Cc1c[nH]c2ccccc12	-1	-1	2	3	0	-3	·	·
Cc1cc(C(C)(C)C)nc2[nH]n(-c3ccccc3)c(=O)c12	-4	8	-10	4	-8	-5	·	·
O=C(Cn1cnc2scc(-c3cccc([N+](=O)[O-])c3)c2c1=O)NCc1ccco1	10	2	24*	-4	-8	12	23*	17*
